Columns and labels:
Format in all cases: functional
TK-10 = assay: Anticancer activity against human TK10 cells
Method in brief: (§1)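 NCI 60-cell-line panel. A single-dose (10 µM) prescreen was run first. Compounds giving over 60% growth inhibition in at least eight lines then went to five-dose response studies. Dose-response curves of effect versus log10 concentration. GI50 is the molar concentration giving a 50% reduction in net protein increase versus control cells. LC50 is the concentration lethal to 50% of cells.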

HL-60(TB) = assay: Anticancer activity against human HL-60(TB) cells
Method in brief: (§2)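 NCI 60-cell human tumour panel (leukemia, lung, colon, CNS, melanoma, ovarian, renal, prostate, breast). A first-stage single-dose screen at 10 µM was run. Compounds giving over 60% growth inhibition in at least eight lines went on to a five-dose response. Effect was plotted against log10 molar concentration per line. GI50 is the concentration giving 50% reduction in net protein increase versus control cells. LC50 is the concentration lethal to 50% of cells.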

HOP-62 = assay: Anticancer activity against human HOP62 cells; method in brief: as §2
CAKI-1 = assay: Anticancer activity against human Caki1 cells; method in brief: as §2
SK-MEL-5 = assay: Anticancer activity against human SK-MEL-5 cells; method in brief: as §2
HOP-92 = assay: Anticancer activity against human HOP92 cells
Method in brief: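 NCI 60-cell human tumour panel screen that includes non-small cell lung lines. The first stage used a single 10 µM dose. Compounds reaching more than 60% growth inhibition in at least eight lines went on to five-dose response testing. GI50 and LC50 came from curves of effect against log10 molar concentration. GI50 is the concentration giving a 50% reduction in net protein increase versus control cells.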

HCT-15 = assay: Anticancer activity against human HCT15 cells; method in brief: as §2
OVCAR-3 = assay: Anticancer activity against human OVCAR3 cells; method in brief: as §2
PC-3 = assay: Anticancer activity against human PC3 cells; method in brief: as §2
SNB-75 = assay: Anticancer activity against human SNB75 cells; method in brief: as §1
K562 = assay: Anticancer activity against human K562 cells; method in brief: as §2
ACHN = assay: Anticancer activity against human ACHN cells; method in brief: as §2
RXF 393 = assay: Anticancer activity against human RXF393 cells; method in brief: as §2
M14 = assay: Anticancer activity against human M14 cells; method in brief: as §2
MOLT-4 = assay: Anticancer activity against human MOLT4 cells; method in brief: as §2
EKVX = assay: Anticancer activity against human EKVX cells; method in brief: as §2
[1] = Anticancer activity against human […] cells; method in brief: as §2
NCI-H460 = assay: Anticancer activity against human NCI-H460 cells; method in brief: as §2
SN12C = assay: Anticancer activity against human SN12C cells; method in brief: as §2
SF-539 = assay: Anticancer activity against human SF539 cells; method in brief: as §2
U-251 = assay: Anticancer activity against human U251 cells; method in brief: as §1
SNB-19 = assay: Anticancer activity against human SNB19 cells; method in brief: as §2
MDA-MB-435 = assay: Anticancer activity against human MDA-MB-435 cells; method in brief: as §2
KM12 = assay: Anticancer activity against human KM12 cells; method in brief: as §2
COLO 205 = assay: Anticancer activity against human COLO205 cells; method in brief: as §2
SF-295 = assay: Anticancer activity against human SF295 cells; method in brief: as §2
NCI-H23 = assay: Anticancer activity against human NCI-H23 cells; method in brief: as §2
NCI-H322M = assay: Anticancer activity against human NCI-H322M cells; method in brief: as §2
786-0 = assay: Anticancer activity against human 786-0 cells; method in brief: as §2
SK-MEL-28 = assay: Anticancer activity against human SK-MEL-28 cells; method in brief: as §2
MCF7 = assay: Anticancer activity against human MCF7 cells; method in brief: as §2
OVCAR-8 = assay: Anticancer activity against human OVCAR8 cells; method in brief: as §2
UO-31 = assay: Anticancer activity against human UO31 cells; method in brief: as §1
[2] = Anticancer activity against human NCI/ADR cells; conditions: NCI/ADR-RES; method in brief: as §2
IGROV-1 = assay: Anticancer activity against human IGROV1 cells; method in brief: as §2
SF-268 = assay: Anticancer activity against human SF268 cells; method in brief: as §2
A498 = assay: Anticancer activity against human A498 cells; method in brief: as §2
MDA-MB-468 = assay: Anticancer activity against human MDA-MB-468 cells; method in brief: as §2
UACC-257 = assay: Anticancer activity against human UACC257 cells; method in brief: as §1
BT-549 = assay: Anticancer activity against human BT549 cells; method in brief: as §2
NCI-H226 = assay: Anticancer activity against human NCI-H226 cells; method in brief: as §2
UACC-62 = assay: Anticancer activity against human UACC62 cells; method in brief: as §1
T47D = assay: Anticancer activity against human T47D cells; method in brief: as §1
LOX IMVI = assay: Anticancer activity against human LOXIMVI cells; method in brief: as §2
NCI-H522 = assay: Anticancer activity against human NCI-H522 cells; method in brief: as §2
DU-145 = assay: Anticancer activity against human DU145 cells; method in brief: as §2
HT-29 = assay: Anticancer activity against human HT-29 cells; method in brief: as §2
OVCAR-5 = assay: Anticancer activity against human OVCAR5 cells; method in brief: as §2
[3] = Anticancer activity against human Hs 578T cells; method in brief: as §2
A549 = assay: Anticancer activity against human A549 cells; method in brief: as §2
Malme-3M = assay: Anticancer activity against human MALME-3M cells; method in brief: as §2
OVCAR-4 = assay: Anticancer activity against human OVCAR4 cells; method in brief: as §2
SK-OV-3 = assay: Anticancer activity against human SKOV3 cells; method in brief: as §2
CCRF-CEM = assay: Anticancer activity against human CCRF-CEM cells; method in brief: as §2
SK-MEL-2 = assay: Anticancer activity against human SK-MEL-2 cells; method in brief: as §2
MDA-MB-231 = assay: Anticancer activity against human MDA-MB-231 cells; method in brief: as §2
HCC 2998 = assay: Anticancer activity against human HCC2998 cells; method in brief: as §2
HCT-116 = assay: Anticancer activity against human HCT116 cells; method in brief: as §2
SW-620 = assay: Anticancer activity against human SW620 cells; method in brief: as §1
[4] = read-out: LC50 (the source's name)

N=C1NC(=O)/C(=C/c2cn(Cc3ccc(F)cc3)c3ccc(Cl)cc23)S1
GI50 (TK-10): 5.64 µM | CC50 (TK-10; [4]): > 100 µM | GI50 (HL-60(TB)): > 100 µM | CC50 (HL-60(TB); [4]): > 100 µM | GI50 (HOP-62): > 100 µM | CC50 (HOP-62; [4]): > 100 µM | GI50 (CAKI-1): > 100 µM | CC50 (CAKI-1; [4]): > 100 µM | GI50 (SK-MEL-5): > 100 µM | CC50 (SK-MEL-5; [4]): > 100 µM | GI50 (HOP-92): > 100 µM | GI50 (HCT-15): > 100 µM | CC50 (HCT-15; [4]): > 100 µM | GI50 (OVCAR-3): > 100 µM | CC50 (OVCAR-3; [4]): 30.1 µM | GI50 (PC-3): 23.6 µM | CC50 (PC-3; [4]): > 100 µM | GI50 (SNB-75): 2.47 µM | CC50 (SNB-75; [4]): > 100 µM | GI50 (K562): 77.6 µM | CC50 (K562; [4]): > 100 µM | GI50 (ACHN): > 100 µM | CC50 (ACHN; [4]): > 100 µM | GI50 (RXF 393): 1.62 µM | CC50 (RXF 393; [4]): > 100 µM | GI50 (M14): 57.2 µM | CC50 (M14; [4]): > 100 µM | GI50 (MOLT-4): > 100 µM | CC50 (MOLT-4; [4]): > 100 µM | GI50 (EKVX): > 100 µM | CC50 (EKVX; [4]): > 100 µM | GI50 [1]: > 100 µM | CC50 [1, 4]: > 100 µM | GI50 (NCI-H460): > 100 µM | CC50 (NCI-H460; [4]): > 100 µM | GI50 (SN12C): > 100 µM | CC50 (SN12C; [4]): > 100 µM | GI50 (SF-539): 4.4 µM | CC50 (SF-539; [4]): > 100 µM | GI50 (U-251): 2.94 µM | CC50 (U-251; [4]): > 100 µM | GI50 (SNB-19): > 100 µM | CC50 (SNB-19; [4]): > 100 µM | GI50 (MDA-MB-435): 32.4 µM | CC50 (MDA-MB-435; [4]): > 100 µM | GI50 (KM12): 7.49 µM | CC50 (KM12; [4]): > 100 µM | GI50 (COLO 205): > 100 µM | CC50 (COLO 205; [4]): > 100 µM | GI50 (SF-295): > 100 µM | CC50 (SF-295; [4]): > 100 µM | GI50 (NCI-H23): 60.1 µM | CC50 (NCI-H23; [4]): > 100 µM | GI50 (NCI-H322M): 71 µM | CC50 (NCI-H322M; [4]): > 100 µM | GI50 (786-0): 37.4 µM | CC50 (786-0; [4]): > 100 µM | GI50 (SK-MEL-28): > 100 µM | CC50 (SK-MEL-28; [4]): > 100 µM | GI50 (MCF7): > 100 µM | CC50 (MCF7; [4]): > 100 µM | GI50 (OVCAR-8): 0.019 µM | CC50 (OVCAR-8; [4]): > 100 µM | GI50 (UO-31): > 100 µM | CC50 (UO-31; [4]): > 100 µM | GI50 [2]: > 100 µM | CC50 [2, 4]: > 100 µM | GI50 (IGROV-1): 3.02 µM | CC50 (IGROV-1; [4]): > 100 µM | GI50 (SF-268): 32 µM | CC50 (SF-268; [4]): > 100 µM | GI50 (A498): 31.5 µM | CC50 (A498; [4]): > 100 µM | GI50 (MDA-MB-468): > 100 µM | CC50 (MDA-MB-468; [4]): > 100 µM | GI50 (UACC-257): 0.013 µM | CC50 (UACC-257; [4]): 0.3 µM | GI50 (BT-549): 98.8 µM | CC50 (BT-549; [4]): > 100 µM | GI50 (NCI-H226): 80.7 µM | CC50 (NCI-H226; [4]): > 100 µM | GI50 (UACC-62): > 100 µM | CC50 (UACC-62; [4]): > 100 µM | GI50 (T47D): > 100 µM | CC50 (T47D; [4]): > 100 µM | GI50 (LOX IMVI): 2.32 µM | CC50 (LOX IMVI; [4]): > 100 µM | GI50 (NCI-H522): 11 µM | CC50 (NCI-H522; [4]): > 100 µM | GI50 (DU-145): 5.24 µM | CC50 (DU-145; [4]): > 100 µM | GI50 (HT-29): 20.8 µM | CC50 (HT-29; [4]): > 100 µM | GI50 (OVCAR-5): > 100 µM | CC50 (OVCAR-5; [4]): > 100 µM | GI50 [3]: 3.67 µM | CC50 [3, 4]: > 100 µM | GI50 (A549): 0.77 µM | CC50 (A549; [4]): > 100 µM | GI50 (Malme-3M): 23.5 µM | CC50 (Malme-3M; [4]): > 100 µM | GI50 (OVCAR-4): 2.49 µM | CC50 (OVCAR-4; [4]): > 100 µM | GI50 (SK-OV-3): > 100 µM | CC50 (SK-OV-3; [4]): > 100 µM | GI50 (CCRF-CEM): > 100 µM | CC50 (CCRF-CEM; [4]): > 100 µM | GI50 (SK-MEL-2): > 100 µM | CC50 (SK-MEL-2; [4]): > 100 µM | GI50 (MDA-MB-231): 6.45 µM | CC50 (MDA-MB-231; [4]): > 100 µM | GI50 (HCC 2998): > 100 µM | CC50 (HCC 2998; [4]): > 100 µM | GI50 (HCT-116): 5.41 µM | CC50 (HCT-116; [4]): > 100 µM | GI50 (SW-620): 38.3 µM | CC50 (SW-620; [4]): > 100 µM
